Consider 2 molecules from ChEMBL document CHEMBL4765251, “Efficient identification of novel anti-glioma lead compounds by machine learning models” (Eur J Med Chem, 2020).

The test system of one data set is Astrocyte. The data set can be described thus: Cytotoxicity against Wistar rat astrocytes assessed as cell growth inhibition at 100 uM measured after 72 hrs by SRB assay. The data set is classed as cell-based. In general terms: Sulforhodamine B stains cellular protein and so reports cell mass.
For data set [1], the system named is GL261. Description: Antitumor activity against C57BL/6 mouse GL261 cells xenografted in C57BL/6 mouse assessed as reduction in tumor volume at 20 mg/kg, ip administered once daily for 10 days starting from 7 days post tumor cell inoculation and measured on day 17. The settings on record: dose 20.0 mg/kg/day, time 10.0 day. The class given is functional, organism-based.

In the next data set the test system is U-251. The data set can be described thus: Antiproliferative activity against human U251MG cells assessed as cell growth inhibition measured after 72 hrs by SRB assay. The class given is functional, cell-based. Conditions: U-251, 72 h.
The test system of data set [2] is C6. The data set can be described thus: Antiproliferative activity against rat C6 cells assessed as cell growth inhibition measured after 72 hrs by SRB assay. The data set is classed as functional, cell-based. Conditions: C6, 72 h.
For another data set, the system named is U-87 MG. Description: Antiproliferative activity against human U87MG cells assessed as cell growth inhibition measured after 72 hrs by SRB assay. The class given is functional, cell-based, U-87MG ATCC. The procedure, abridged:
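U87MG human glioma cells grown in DMEM with 10% FBS at 37 °C, used up to 30 passages and treated at 40-50% confluence. Exposed to 0.1-100 µM for 72 h, with DMSO at most 0.1% final. TCA-fixed, stained with SRB, dye solubilized in Tris pH 10.5, read at 510 nm, expressed as % of DMSO controls. Mean ± SD of three independent assays.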

The test system of data set [3] is GL261. Description: Antitumor activity against C57BL/6 mouse GL261 cells xenografted in C57BL/6 mouse assessed as reduction in tumor volume at 20 mg/kg, po administered via gavage once daily for 10 days starting from 7 days post tumor cell inoculation and measured on day 17. Conditions: dose 20.0 mg/kg/day, time 10.0 day. The data set is classed as functional, organism-based.

The species named for data set [4] is Rattus norvegicus. Description: (§1) Inhibition of TrxR in rat liver assessed as reduction in TNB formation using DTNB and NADPH as substrate preincubated with enzyme for 15 mins followed by NADPH addition by absorbance based analysis. The data set is classed as tissue-based. The procedure, abridged: (§2)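 TrxR activity was measured at 37 °C in 100 mM potassium phosphate pH 7.0 with 2 mg/mL DTNB and 0.01 mg/mL enzyme. Enzyme was preincubated for 15 min with compound or DMSO, then the reaction was started with 0.2 mg/mL NADPH. TNB formation was followed at 412 nm (ε 13.6 mM-1 cm-1). Assays were run in duplicate, with enzyme-free blanks subtracted.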

Data set [5] is described as follows: as §1. The data set is classed as tissue-based. In outline: as §2
Data set [6] can be described thus: Toxicity in C57BL/6 mouse xenografted with C57BL/6 mouse GL261 cells at 100 mg/kg, po administered via gavage once daily for 10 days starting from 7 days post tumor cell inoculation. The data set is classed as organism-based. Conditions: in vivo, 240 h, dose 100 mg/kg/day, time 10 day. The procedure, abridged: (§3)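 Orthotopic model: 5x10^4 GL261 cells in 2 µL serum-free DMEM injected into the right hemisphere of 60-day-old male and female C57BL/6 mice (17-25 g) under ketamine/xylazine. Treatment began 7 days later, n=9 per group. Compound was given in 0.9% saline with 10% DMSO and 0.3% Tween-80, as 100 µL ip or 200 µL by gavage. Body weight change (final minus initial) and mortality were monitored.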

The nature of data set [7]: Toxicity in C57BL/6 mouse xenografted with C57BL/6 mouse GL261 cells at 100 mg/kg, ip administered once daily for 10 days starting from 7 days post tumor cell inoculation. The class given is organism-based. The settings on record: in vivo, 240 h, dose 100 mg/kg/day, time 10 day. In outline: as §3
For data set [8], the species on record is Rattus norvegicus. The data set can be described thus: Inhibition of TrxR in rat liver assessed as reduction in TNB formation using DTNB and NADPH as substrate at 100 uM preincubated with enzyme for 15 mins followed by NADPH addition by absorbance based analysis. The data set is classed as tissue-based. In outline: as §2
Data set [9] deals with C6. The data set can be described thus: Antiproliferative activity against rat C6 cells assessed as cell growth inhibition measured after 72 hrs in presence of 0.0001 to 0.001% Triton X-100 by SRB assay. The class given is functional, cell-based. The procedure, abridged:
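Rat C6 glioma cells were incubated for 72 h in medium with no detergent or with 0.0001% or 0.001% Triton X-100, as a check for aggregation-based cytotoxicity. Viability was read by SRB assay and an EC50 was derived from concentration-response curves. Mean ± SD of three independent assays.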

A short description of data set [10]: Hepatotoxicity in C57BL/6 mouse xenografted with C57BL/6 mouse GL261 cells assessed as serum ALP level at 100 mg/kg, po or ip administered once daily for 10 days starting from 7 days post tumor cell inoculation and measured on day 17 (reference value: 19.1 +/- 8.9 U/L). The data set is classed as toxicity, organism-based. The settings on record: in vivo, 240 h, dose 100 mg/kg/day, time 10 day.

Data set [11] is described as follows: Toxicity in C57BL/6 mouse xenografted with C57BL/6 mouse GL261 cells assessed as mortality at 100 mg/kg, po administered via gavage once daily for 10 days starting from 7 days post tumor cell inoculation. The class given is organism-based. The settings on record: in vivo, 240 h, dose 100 mg/kg/day, time 10 day. In outline: as §3
Data set [12] in a line: Selectivity index, ratio of CC50 for Wistar rat astrocytes to EC50 for human U-251 MG cells. The procedure, abridged: (§4)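 Selectivity index is astrocyte CC50 divided by the glioma-line EC50, both from 72 h SRB assays. No index is given when astrocyte cytotoxicity could not be calculated at the highest concentration tested.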
Data set [13] in a line: Toxicity in C57BL/6 mouse xenografted with C57BL/6 mouse GL261 cells assessed as mortality at 100 mg/kg, ip administered once daily for 10 days starting from 7 days post tumor cell inoculation. The class given is organism-based. The settings on record: in vivo, 240 h, dose 100 mg/kg/day, time 10 day. In outline: as §3
Data set [14] relates to GL261. The data set can be described thus: Antitumor activity against C57BL/6 mouse GL261 cells xenografted in C57BL/6 mouse assessed as reduction in tumor volume at 10 to 100 mg/kg, po administered via gavage once daily for 10 days starting from 7 days post tumor cell inoculation and measured on day 17. The class given is functional, organism-based. Conditions: dose 10-100 mg/kg/day, time 10.0 day. The procedure, abridged:
(§5)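 GL261 cells (5x10^4 in 2 µL DMEM) were injected into the right hemisphere of 60-day-old male and female C57BL/6 mice (17-25 g) under ketamine/xylazine. From day 7, mice received compound once daily for 10 days (n=9 per group), by gavage (200 µL) or ip (100 µL). Vehicle was 0.9% saline with 10% DMSO and 0.3% Tween-80. Tumor volume was taken as the summed segmented areas of three H&E coronal sections.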

A short description of data set [15]: Hepatotoxicity in C57BL/6 mouse xenografted with C57BL/6 mouse GL261 cells assessed as serum ALT level at 100 mg/kg, po or ip administered once daily for 10 days starting from 7 days post tumor cell inoculation and measured on day 17 (reference value: 7.6 +/- 4.2 U/L). Conditions: in vivo, 240 h, dose 100 mg/kg/day, time 10 day. The data set is classed as toxicity, organism-based.

Data set [16] concerns C6. The data set can be described thus: Antiproliferative activity against rat C6 cells assessed as cell growth inhibition preincubated with NAC for 1 hr prior to compound challenge and measured after 72 hrs by SRB assay. The data set is classed as functional, cell-based. In outline:
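C6 cells were pretreated with 2 mM N-acetylcysteine for 1 h, then exposed to compound for 72 h. Viability was measured by SRB assay relative to DMSO-treated controls. Auranofin served as the reference thiol-reactive control.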

Data set [17] can be described thus: Toxicity in C57BL/6 mouse xenografted with C57BL/6 mouse GL261 cells assessed as body weight at 100 mg/kg, po administered via gavage once daily for 10 days starting from 7 days post tumor cell inoculation. The class given is organism-based. The settings on record: in vivo, 240 h, dose 100 mg/kg/day, time 10 day. The procedure, abridged:
as §3

The nature of data set [18]: Hematological toxicity in C57BL/6 mouse xenografted with C57BL/6 mouse GL261 cells assessed as WBC level in blood at 100 mg/kg, po or ip administered once daily for 10 days starting from 7 days post tumor cell inoculation and measured on day 17 (reference value: 8.6 +/- 1.6x10^3/uL). The data set is classed as organism-based. The settings on record: in vivo, 240 h, dose 100 mg/kg/day, time 10 day.

Data set [19] in a line: Antitumor activity against C57BL/6 mouse GL261 cells xenografted in C57BL/6 mouse assessed as reduction in tumor volume at 100 mg/kg, ip administered once daily for 10 days starting from 7 days post tumor cell inoculation and measured on day 17. The data set is classed as functional. The settings on record: C57BL/6, GL261, ip, 240 h, time 10 day. In outline: as §5
Data set [20] in a line: Toxicity in C57BL/6 mouse xenografted with C57BL/6 mouse GL261 cells assessed as body weight at 100 mg/kg, ip administered once daily for 10 days starting from 7 days post tumor cell inoculation. The settings on record: in vivo, 240 h, dose 100 mg/kg/day, time 10 day. The data set is classed as organism-based. In outline:
as §3

Data set [21] is described as follows: Cytotoxicity against Wistar rat astrocytes assessed as cell growth inhibition measured after 72 hrs by SRB assay. The class given is cell-based, Astrocyte. In outline: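 Primary astrocytes taken from the cortex of 2-day-old Wistar rats by mechanical dissociation, grown on poly-L-lysine in high-glucose DMEM and treated at 90% confluence (12-15 days). Exposed to 0.1-100 µM for 72 h, then SRB assay with absorbance read at 510 nm against DMSO controls. Mean ± SD of three independent assays.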

Data set [22] in a line: Hematological toxicity in C57BL/6 mouse xenografted with C57BL/6 mouse GL261 cells assessed as hematocrit level in blood at 100 mg/kg, po or ip administered once daily for 10 days starting from 7 days post tumor cell inoculation and measured on day 17 (reference value: 44.5 +/- 1.8%). The class given is organism-based. The settings on record: in vivo, 240 h, dose 100 mg/kg/day, time 10 day.

The nature of data set [23]: Hematological toxicity in C57BL/6 mouse xenografted with C57BL/6 mouse GL261 cells assessed as blood glucose level at 100 mg/kg, po or ip administered once daily for 10 days starting from 7 days post tumor cell inoculation and measured on day 17 (reference value: 108 +/- 13 mg/dl). The class given is organism-based. Conditions: in vivo, 240 h, dose 100 mg/kg/day, time 10 day.

Data set [24] can be described thus: Nephrotoxicity in C57BL/6 mouse xenografted with C57BL/6 mouse GL261 cells assessed as serum creatinine level at 100 mg/kg, po or ip administered once daily for 10 days starting from 7 days post tumor cell inoculation and measured on day 17 (reference value: 0.4 +/- 0.3 mg/dl). The class given is toxicity, organism-based. The settings on record: in vivo, 240 h, dose 100 mg/kg/day, time 10 day.

Data set [25] can be described thus: Selectivity index, ratio of CC50 for Wistar rat astrocytes to EC50 for human U87MG cells. The procedure, abridged:
as §4

A short description of data set [26]: Selectivity index, ratio of CC50 for Wistar rat astrocytes to EC50 for rat C6 cells. In outline: as §4

For orientation: EC50 means the concentration giving half of the maximal effect. By inhibition is commonly meant the change of the read-out against control, counted positive when it falls. In general, IC50 refers to the concentration needed to halve the response being measured. By inhibition in vivo is commonly meant the share of the control response that was lost under treatment. The term CC50 denotes the concentration at which the toxic effect on the cells reaches its halfway point.

Activity calls are given as the source filed them. No cut-off for these calls is given here.

Turning to `Cn1nnc2c(C(N)=O)ncn2c1=O` [TEMOZOLOMIDE], the Activity result with Astrocyte was “Non-Toxic”. Moreover, the outcome in the data set on GL261 [1] was Active. Moreover, the EC50 in the data set on U-251 was more than 200 µM; in the data set with C6 [2], 60.5 µM; with U-87 MG, more than 200 µM. For the same molecule, the result in the data set on GL261 [3] was inactive.
As for `Cc1cccc(C(=O)/C=C/c2ccc([N+](=O)[O-])o2)c1`, the inhibition entry in the data set filed under Rattus norvegicus [4] was “Dose-dependent effect”; in the data set filed under Rattus norvegicus [8] it was 95.2%. For the same molecule, the IC50 in data set [5] came to 25 µM. Further, the Activity entry in data set [6] is on record as “Non-Toxic”; in data set [7], “Non-Toxic”; in data set [10] it was 20.3 U/L; in [11], “Non-Toxic”; in data set [13], “Non-Toxic”; in data set [15], 6.2 U/L. In addition, the Activity entry in data set [17] was “Non-Toxic”; in [18], 8.4 10^3 /uL; in [20] it was “Non-Toxic”; in data set [22], 46%; in [23] it was 108 mg/dL; in data set [24] it was 0.4 mg/dL. The outcome in the data set with C6 [9] was Active. Also, the “Ratio CC50/EC50” value in data set [12] is reported as 22.7; in [25], 15.8; in data set [26], 24.8. Besides, the result in the data set on GL261 [14] and in the data set with C6 [16] was inactive. For the same molecule, the inhibition in vivo at 100 mg/kg/day in [19] was found to be 43.8%. Moreover, the EC50 in the data set on U-251 came out at 2.3 µM; in the data set on C6 [2], 2.1 µM; with U-87 MG, 3.3 µM. Besides, the CC50 at 72 h in data set [21] was determined as 52.2 µM.
